Test results as given in ChEMBL document CHEMBL1151773, “Synthesis and biological evaluation of amide derivatives of (5,6-dimethoxy-2,3-dihydro-1H-inden-1-yl)acetic acid as anti-inflammatory agents with reduced gastrointestinal ulcerogenecity” (Eur J Med Chem, 2008).

Assays:
Rattus norvegicus [1] = experiment: Antipyretic activity in Wistar rat assessed as change in LPS-induced rectal temperature at 10 mg/kg, po administered 30 mins before LPS challenge after 7 hrs; assay type: functional
In short: (§1)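 Adult female Wistar rats, 170±20 g, fasted 24 h, dosed orally at 09:00; 30 min later E. coli 0111:B4 phenol-extracted LPS in apyrogenic saline given i.p. Rectal temperature by telethermometer probe just before and 1–7 h hourly after LPS; temperature index calculated from these readings. n = 6.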

Rattus norvegicus [2] = experiment: Antipyretic activity in Wistar rat assessed as change in LPS-induced rectal temperature at 10 mg/kg, po administered 30 mins before LPS challenge after 4 hrs; assay type: functional; in short: as §1
Rattus norvegicus [3] = experiment: Antipyretic activity in Wistar rat assessed as change in LPS-induced rectal temperature at 10 mg/kg, po administered 30 mins before LPS challenge after 2 hrs; assay type: functional; in short: as §1
Rattus norvegicus [4] = experiment: Antiinflammatory activity in Wistar rat assessed as inhibition of carrageenan-induced hind paw edema volume at 10 mg/kg, po administered 60 mins before carrageenan challenge after 24 hrs relative to control; assay type: functional
Rattus norvegicus [5] = experiment: Gastrointestinal toxicity in Wistar rat assessed as ulcer index at 30 mg/kg, po after 6 hrs; assay type: organism-based; set-up: dose 30 mg/kg, route oral; conditions: in vivo
In short: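 Female Wistar rats, 175±25 g, fasted 24 h, dosed orally once; sacrificed 6 h later by cervical dislocation. Stomach opened along greater curvature, saline-washed, mucosa inspected with a hand lens. Lesions graded I (edema/hyperemia/petechiae), II (hemorrhagic lesions with small erosions), III (deep ulcers); UI = nI + 2nII + 3nIII. Mean ± SEM, n = 6.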

Rattus norvegicus [6] = experiment: Antipyretic activity in Wistar rat assessed as change in LPS-induced rectal temperature at 10 mg/kg, po administered 30 mins before LPS challenge after 5 hrs; assay type: functional; in short: as §1
Rattus norvegicus [7] = experiment: Antiinflammatory activity in Wistar rat assessed as inhibition of carrageenan-induced hind paw edema volume at 10 mg/kg, po administered 60 mins before carrageenan challenge after 3 hrs relative to control; assay type: functional
In short: (§2)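 Female Wistar rats (170± 20 g), fasted overnight, n=6 per group; dosed orally, then 0.1 ml of 1% carrageenan injected subplantar into right hind paw 1 h later.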

Rattus norvegicus [8] = experiment: Antiarthritic activity in Freund's complete adjuvant challenged Albino rat model assessed as change in body weight at 10 mg/kg, po administered for 14 days daily once starting a day before adjuvant challenge; assay type: functional; conditions: 336 h, read-out: INH
Rattus norvegicus [9] = experiment: Antiarthritic activity in Albino rat assessed as inhibition of Freund's complete adjuvant-induced paw volume at 10 mg/kg, po administered for 14 days daily once starting a day before adjuvant challenge measured on day 8; assay type: functional
In short: (§3)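 Female albino rats, 160±10 g, six per group, dosed orally once daily for 14 days starting the day before 0.1 ml Freund's complete adjuvant into the right hind paw subplantar surface. Both hind paw volumes, measured up to a mark at the lateral malleolus, taken before and daily after adjuvant.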

Rattus norvegicus [10] = experiment: Antipyretic activity in Wistar rat assessed as change in LPS-induced rectal temperature at 10 mg/kg, po administered 30 mins before LPS challenge after 3 hrs; assay type: functional; in short: as §1
Rattus norvegicus [11] = experiment: Antipyretic activity in Wistar rat assessed as change in LPS-induced rectal temperature at 10 mg/kg, po administered 30 mins before LPS challenge after 6 hrs; assay type: functional; in short: as §1
Rattus norvegicus [12] = experiment: Antiarthritic activity in Albino rat assessed as inhibition of Freund's complete adjuvant-induced paw volume at 10 mg/kg, po administered for 14 days daily once starting a day before adjuvant challenge measured on day 13; assay type: functional; in short: as §3
Rattus norvegicus [13] = experiment: Antiinflammatory activity in Wistar rat assessed as inhibition of carrageenan-induced hind paw edema volume at 10 mg/kg, po administered 60 mins before carrageenan challenge after 1 hr relative to control; assay type: functional; in short: as §2
Rattus norvegicus [14] = experiment: Gastrointestinal toxicity in Wistar rat assessed as ulcer index at 1 mg/kg, po after 14 days; assay type: organism-based; set-up: route oral; conditions: in vivo, 336 h
In short: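 Gastric mucosa examined for ulceration at post-mortem of female albino rats sacrificed at the end of the 14-day once-daily oral dosing in the Freund's adjuvant arthritis study; ulcer index scored per animal. Mean ± SEM, n = 6.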

Rattus norvegicus [15] = experiment: Antiinflammatory activity in Wistar rat assessed as inhibition of carrageenan-induced hind paw edema volume at 10 mg/kg, po administered 60 mins before carrageenan challenge after 6 hrs relative to control; assay type: functional
Rattus norvegicus [16] = species: Rattus norvegicus; experiment: animal or person; conditions: Wistar, po, read-out: INH
Rattus norvegicus [17] = experiment: Antipyretic activity in Wistar rat assessed as change in LPS-induced rectal temperature at 10 mg/kg, po administered 30 mins before LPS challenge after 1 hr; assay type: functional; in short: as §1
Rattus norvegicus [18] = experiment: Antiarthritic activity in Albino rat assessed as inhibition of Freund's complete adjuvant-induced paw volume at 10 mg/kg, po administered for 14 days daily once starting a day before adjuvant challenge measured on day 3; assay type: functional; in short: as §3
Mus musculus = experiment: Analgesic activity in Swiss albino mouse assessed as inhibition of acetic acid-induced writhing at 10 mg/kg, po administered 60 mins before acetic acid challenge after 5 to 15 mins relative to control; assay type: functional
In short: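 Female Swiss albino mice, 20±5 g, fasted overnight with free water access, dosed orally; 1 h later injected i.p. with 1% v/v acetic acid at 0.1 ml/10 g. Writhes (full hind-limb extension) counted for 15 min, starting 5 min after injection; only animals giving 20 or more writhes used. % inhibition = 100(1−Wt/Wc) vs control group mean; six animals per group.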

Rattus norvegicus [19] = experiment: Antiinflammatory activity in Wistar rat assessed as inhibition of carrageenan-induced hind paw edema volume at 10 mg/kg, po administered 60 mins before carrageenan challenge after 4 hrs relative to control; assay type: functional; in short: as §2

Question: `COc1ccc2c(c1)c(CC(=O)O)c(C)n2C(=O)c1ccc(Cl)cc1` [INDOMETHACIN] was tested. Which Activity (Rattus norvegicus [1]) did it give?
Answer: The Activity was 0.55 °C.

Question: What about the Activity (Rattus norvegicus [2]) of the same molecule?
Answer: The Activity was 0.22 °C.

Question: And the Activity (Rattus norvegicus [3])?
Answer: Its Activity is -1.03 °C.

Question: And the inhibition in vivo at 10 mg/kg (Rattus norvegicus [4])?
Answer: Its inhibition in vivo at 10 mg/kg is 13.3%.

Question: And the UI (Rattus norvegicus [5])?
Answer: The UI was 31.37.

Question: What about the Activity (Rattus norvegicus [6]) of the same molecule?
Answer: The Activity was 0.3 °C.

Question: What about the inhibition in vivo at 10 mg/kg (Rattus norvegicus [7]) of the same molecule?
Answer: The inhibition in vivo at 10 mg/kg was 65.2%.

Question: And the inhibition in vivo at 10 mg/kg (Rattus norvegicus [8])?
Answer: Its inhibition in vivo at 10 mg/kg is 5.68 g.

Question: And the inhibition in vivo at 10 mg/kg (Rattus norvegicus [9])?
Answer: The inhibition in vivo at 10 mg/kg was 43.9%.

Question: And the Activity (Rattus norvegicus [10])?
Answer: Its Activity is -0.11 °C.

Question: And the Activity (Rattus norvegicus [11])?
Answer: The Activity was 0.35 °C.

Question: What about the inhibition in vivo at 10 mg/kg (Rattus norvegicus [12]) of the same molecule?
Answer: The inhibition in vivo at 10 mg/kg was 46.5%.

Question: What about the inhibition in vivo at 10 mg/kg (Rattus norvegicus [13]) of the same molecule?
Answer: The inhibition in vivo at 10 mg/kg was 50%.

Question: And the UI (Rattus norvegicus [14])?
Answer: Its UI is 72.

Question: And the inhibition in vivo at 10 mg/kg (Rattus norvegicus [15])?
Answer: The inhibition in vivo at 10 mg/kg was 48.1%.

Question: And the inhibition in vivo at 10 mg/kg (Rattus norvegicus [16])?
Answer: Its inhibition in vivo at 10 mg/kg is 58%.

Question: And the Activity (Rattus norvegicus [17])?
Answer: The Activity was -0.39 °C.

Question: And the inhibition in vivo at 10 mg/kg (Rattus norvegicus [18])?
Answer: Its inhibition in vivo at 10 mg/kg is 37.5%.

Question: And the inhibition in vivo at 10 mg/kg (Mus musculus)?
Answer: The inhibition in vivo at 10 mg/kg was 51.5%.

Question: And the inhibition in vivo at 10 mg/kg (Rattus norvegicus [19])?
Answer: The inhibition in vivo at 10 mg/kg was 57.8%.
